Calls of active or inactive are those of the source. The calls are words filed in the database; no cut-off is given here.
Columns and labels:
Type in all cases: functional, cell-based
[1] = (§1) Antiproliferative activity against v-Src transformed mouse NIH 3T3 fibroblast after 72 hrs; settings: NIH3T3, 72 h
Summary of the method: (§2)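 NIH 3T3/v-Src fibroblasts seeded at 10⁵/well, left overnight at 37°C in 5% CO₂. Compound exposure 0–150 μM for 72 h. Cells then washed in PBS, trypsinised and counted in a particle counter. Means of at least two independent experiments run in duplicate. IC₅₀ taken from a sigmoidal dose-response fit.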

[2] = system: A2058; assay: Cytotoxicity against human A2058 cells after 72 hrs by WST-1 colorimetric test; settings: for IC50: A2058, 72 h
Summary of the method: (§3)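 WST-1 colorimetric readout, based on cleavage by mitochondrial dehydrogenases. A2058 (4000 cells/well) or HeLa (3000 cells/well) left overnight at 37°C in 5% CO₂, then exposed to compounds at 0–150 μM for 72 h. WST-1 added for 2 h, absorbance at 450 nm read against a background control. Means of at least two independent experiments in triplicate.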

[3] = system: HeLa; assay: Cytotoxicity against human HeLa cells after 72 hrs by WST-1 colorimetric test; summary of the method: as §3
[4] = system: NIH3T3; assay: as §1; summary of the method: as §2
[5] = system: NIH3T3; assay: Antiproliferative activity against v-Src transformed mouse NIH 3T3 fibroblast at 150 uM after 72 hrs; summary of the method: as §2

## NCCCC[C@@H]1N=C(c2ccccc2)c2ccccc2N(Cc2ccc(OP(=O)(O)O)cc2)C1=O
[1]
  IC50: ≥ 80 µM
[2]
  IC50: 33.8 µM
[3]
  IC50: ≥ 80 µM

## C[C@@H]1N=C(c2ccccc2)c2ccccc2N(Cc2ccc(CP(=O)(O)O)cc2)C1=O
[4]
  Activity: inactive
[2]
  Activity: inactive
[3]
  Activity: inactive

## C[C@@H]1N=C(c2ccccc2)c2ccccc2N(Cc2ccc(OP(=O)(O)O)cc2)C1=O
[1]
  IC50: 36.6 µM
[2]
  IC50: 28.9 µM
[3]
  IC50: 21.3 µM

## NCCCC[C@@H]1N=C(c2ccccc2)c2ccccc2N(Cc2ccc(CP(=O)(O)O)cc2)C1=O
[4]
  Activity: inactive
[2]
  Activity: inactive
[3]
  Activity: inactive

## C[C@@H]1N=C(c2ccccc2)c2ccccc2N(Cc2ccc(OP(=O)(O)OCc3ccccc3)cc2)C1=O
[1]
  IC50: 49.5 µM
[2]
  IC50: 61.5 µM
[3]
  IC50: 40.5 µM

## C[C@@H]1N=C(c2ccccc2)c2ccccc2NC1=O
[2]
  Activity: inactive
[3]
  Activity: inactive
[5]
  Activity: inactive

## CN1C(=O)CN=C(c2ccc(Cl)cc2)c2cc(Cl)ccc21 [RO-54864]
[1]
  IC50: 31.9 µM
[2]
  IC50: ≥ 100 µM
[3]
  IC50: ≥ 100 µM

## C[C@@H]1N=C(c2ccccc2)c2ccccc2N(Cc2ccc(O)cc2)C1=O
[1]
  IC50: 38.6 µM
[2]
  IC50: 27.2 µM
[3]
  IC50: 29.3 µM
